In ChEMBL document CHEMBL1123648, “Synthesis, chemical reactivity, and antileukemic activity of 5-substituted 6,7-bis(hydroxymethyl)pyrrolo[1,2-c]thiazole biscarbamates and the corresponding sulfoxides and sulfones” (1987):

Key:
[1] = Toxicity day survivors expressed as number of animals that survived to day five/ number of test animals under control group B at a dose of 100 mg/kg; 6 survived out of 6; assay type: functional, Mus musculus
[2] = Antileukemic activity against Murine P388 lymphocytic leukemia and toxicity day survivors expressed as number of animals that survived to day five/ number of test animals under control group B at a dose of 6.5 mg/kg; 6 survived out of 6; assay type: functional, Mus musculus
[3] = Percent increase in life span of test animals compared to untreated tumor-bearing control group B animals at a dose of 50 mg/kg; assay type: functional; settings: Mus musculus
[4] = Antileukemic activity against Murine P388 lymphocytic leukemia, body weight difference of the test animals compared to control group B animals at a dose of 50 mg/kg; assay type: functional, Mus musculus; set-up: unit not given here
In short: (§1)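 CD2F1 mice implanted intraperitoneally with ascitic fluid carrying ca. 1×10^6 P388 cells, under the NCI protocol. Dosing was intraperitoneal, starting 24 h after inoculation, then every 24 h for five doses in total. The body weight difference of treated mice is taken against untreated controls. Toxicity day survivors are the mice alive at day five out of those tested.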

[5] = Antileukemic activity against Murine P388 lymphocytic leukemia, body weight difference of the test animals compared to control group B animals at a dose of 25 mg/kg; assay type: functional, Mus musculus; set-up: unit not given here; in short: as §1
P388 [6] = experiment: Log cell population relative to cell population at the beginning of treatment compared to control group B at a dose of 6.25 mg/kg; assay type: functional, Mus musculus
[7] = Toxicity day survivors expressed as number of animals that survived to day five/ number of test animals under control group B at a dose of 50 mg/kg; 6 survived out of 6; assay type: functional, Mus musculus
[8] = Percent increase in life span of test animals compared to untreated tumor-bearing control group B animals at a dose of 12.5 mg/kg; assay type: functional; settings: Mus musculus
[9] = Antileukemic activity against Murine P388 lymphocytic leukemia, body weight difference of the test animals compared to control group B animals at a dose of 100 mg/kg; assay type: functional, Mus musculus; set-up: unit not given here; in short: as §1
[10] = Antileukemic activity against Murine P388 lymphocytic leukemia, body weight difference of the test animals compared to control group B animals at a dose of 12.5 mg/kg; assay type: functional, Mus musculus; set-up: unit not given here; in short: as §1
[11] = Toxicity day survivors expressed as number of animals that survived to day five/ number of test animals under control group B at a dose of 12.5 mg/kg; assay type: functional, Mus musculus
[12] = Percent increase in life span of test animals compared to untreated tumor-bearing control group B animals at a dose of 6.25 mg/kg; assay type: functional; settings: Mus musculus
[13] = Antileukemic activity against Murine P388 lymphocytic leukemia, body weight difference of the test animals compared to control group B animals at a dose of 6.25 mg/kg; assay type: functional, Mus musculus; in short: as §1
[14] = Toxicity day survivors expressed as number of animals that survived to day five/ number of test animals under control group B at a dose of 25 mg/kg; 6 survived out of 6; assay type: functional, Mus musculus
[15] = Toxicity day survivors expressed as number of animals that survived to day five/ number of test animals under control group B at a dose of 25 mg/kg; 5 survived out of 6; assay type: functional, Mus musculus
P388 [16] = experiment: Log cell population relative to cell population at the beginning of treatment compared to control group B at a dose of 12.5 mg/kg; assay type: functional, Mus musculus
[17] = Toxicity day survivors expressed as number of animals that survived to day five/ number of test animals under control group B at a dose of 100 mg/kg; 1 survived out of 6; assay type: functional, Mus musculus
P388 [18] = experiment: Log cell population relative to cell population at the beginning of treatment compared to control group B at a dose of 25 mg/kg; assay type: functional, Mus musculus
P388 [19] = experiment: Log cell population relative to cell population at the beginning of treatment compared to control group Bat a dose of 50 mg/kg; assay type: functional, Mus musculus
[20] = Toxicity day survivors expressed as number of animals that survived to day five/ number of test animals under control group B at a dose of 12.5 mg/kg; […] out of 6; assay type: functional, Mus musculus
[21] = Percent increase in life span of test animals compared to untreated tumor-bearing control group B animals at a dose of 25 mg/kg; assay type: functional; settings: Mus musculus
[22] = Toxicity day survivors expressed as number of animals that survived to day five/ number of test animals under control group B at a dose of 50 mg/kg; 5 survived out of 6; assay type: functional, Mus musculus
[23] = Antileukemic activity against Murine P388 lymphocytic leukemia, body weight difference of the test animals compared to control group C animals at a dose of 50 mg/kg; assay type: functional, Mus musculus; set-up: unit not given here; in short: as §1
[24] = Percent increase in life span of test animals compared to untreated tumor-bearing control group C animals at a dose of 50 mg/kg; assay type: functional; settings: Mus musculus
[25] = Toxicity day survivors expressed as number of animals that survived to day five/ number of test animals under control group C at a dose of 25 mg/kg; 6 survived out of 6; assay type: functional, Mus musculus
[26] = Toxicity day survivors expressed as number of animals that survived to day five/ number of test animals under control group C at a dose of 50 mg/kg; 6 survived out of 6; assay type: functional, Mus musculus
[27] = Antileukemic activity against Murine P388 lymphocytic leukemia, body weight difference of the test animals compared to control group C animals at a dose of 100 mg/kg; assay type: functional, Mus musculus; set-up: unit not given here; in short: as §1
[28] = Toxicity day survivors expressed as number of animals that survived to day five/ number of test animals under control group C at a dose of 100 mg/kg; 6 survived out of 6; assay type: functional, Mus musculus
[29] = Percent increase in life span of test animals compared to untreated tumor-bearing control group C animals at a dose of 25 mg/kg; assay type: functional; settings: Mus musculus
[30] = Antileukemic activity against Murine P388 lymphocytic leukemia, body weight difference of the test animals compared to control group C animals at a dose of 200 mg/kg; assay type: functional, Mus musculus; in short: as §1
[31] = Toxicity day survivors expressed as number of animals that survived to day five/ number of test animals under control group C at a dose of 200 mg/kg; 6 survived out of 6; assay type: functional, Mus musculus
P388 [32] = experiment: Log cell population relative to cell population at the beginning of treatment compared to control group C at a dose of 25 mg/kg; assay type: functional, Mus musculus
P388 [33] = experiment: Log cell population relative to cell population at the beginning of treatment compared to control group C at a dose of 50 mg/kg; assay type: functional, Mus musculus
[34] = Antileukemic activity against Murine P388 lymphocytic leukemia, body weight difference of the test animals compared to control group C animals at a dose of 25 mg/kg; assay type: functional, Mus musculus; in short: as §1
[35] = Toxicity day survivors expressed as number of animals that survived to day five/ number of test animals under control group A at a dose of 25 mg/kg; 6 survived out of 6; assay type: functional, Mus musculus
[36] = Antileukemic activity against Murine P388 lymphocytic leukemia, body weight difference of the test animals compared to control group A animals at a dose of 100 mg/kg; assay type: functional, Mus musculus; set-up: unit not given here; in short: as §1
[37] = Percent increase in life span of test animals compared to untreated tumor-bearing control group A animals at a dose of 200 mg/kg; assay type: functional; settings: Mus musculus
[38] = Toxicity day survivors expressed as number of animals that survived to day five/ number of test animals under control group A at a dose of 50 mg/kg; 6 survived out of 6; assay type: functional, Mus musculus
[39] = Toxicity day survivors expressed as number of animals that survived to day five/ number of test animals under control group A at a dose of 200 mg/kg; 6 survived out of 6; assay type: functional, Mus musculus
[40] = Antileukemic activity against Murine P388 lymphocytic leukemia, body weight difference of the test animals compared to control group A animals at a dose of 200 mg/kg; assay type: functional, Mus musculus; in short: as §1
[41] = Toxicity day survivors expressed as number of animals that survived to day five/ number of test animals under control group A at a dose of 400 mg/kg; 3 survived out of 6; assay type: functional, Mus musculus
[42] = Antileukemic activity against Murine P388 lymphocytic leukemia, body weight difference of the test animals compared to control group A animals at a dose of 50 mg/kg; assay type: functional, Mus musculus; set-up: unit not given here; in short: as §1
[43] = Antileukemic activity against Murine P388 lymphocytic leukemia, body weight difference of the test animals compared to control group A animals at a dose of 25 mg/kg; assay type: functional, Mus musculus; set-up: unit not given here; in short: as §1
[44] = Antileukemic activity against Murine P388 lymphocytic leukemia, body weight difference of the test animals compared to control group A animals at a dose of 400 mg/kg; assay type: functional, Mus musculus; in short: as §1
[45] = Toxicity day survivors expressed as number of animals that survived to day five/ number of test animals under control group A at a dose of 100 mg/kg; 6 survived out of 6; assay type: functional, Mus musculus

Q: For `CC(C)NC(=O)OCc1c(COC(=O)NC(C)C)c(-c2ccc(Cl)c(Cl)c2)n2c1CS(=O)(=O)C2`, which TDS [1] is on record?
A: 6

Q: And the TDS [2]?
A: 6

Q: And the ILS at 50 mg/kg [3]?
A: -14%

Q: What about the BWD [4] of the same compound?
A: -0.8

Q: And the BWD [5]?
A: 0.4

Q: What about the KE (P388 [6]) of the same compound?
A: -1.47

Q: And the TDS [7]?
A: 6

Q: And the ILS at 12.5 mg/kg [8]?
A: -13%

Q: And the BWD [9]?
A: -2.3

Q: And the BWD [10]?
A: 1.3

Q: What about the TDS [11] of the same compound?
A: 6

Q: What about the ILS at 6.25 mg/kg [12] of the same compound?
A: 1%

Q: And the BWD [13]?
A: -0.6

Q: And the TDS [14]?
A: 6

Q: Which TDS [15] does the source give for `CC(C)NC(=O)OCc1cn2c(c1COC(=O)NC(C)C)CCC2` here?
A: 5

Q: What about the KE (P388 [16]) of the same compound?
A: -1.23

Q: What about the ILS at 50 mg/kg [3] of the same compound?
A: 26%

Q: And the BWD [4]?
A: -4.4

Q: And the TDS [17]?
A: 1

Q: And the KE (P388 [18])?
A: -0.46

Q: What about the BWD [5] of the same compound?
A: -4.5

Q: What about the ILS at 12.5 mg/kg [8] of the same compound?
A: 20%

Q: And the BWD [9]?
A: -3.6

Q: What about the BWD [10] of the same compound?
A: -0.9

Q: What about the KE (P388 [19]) of the same compound?
A: -0.69

Q: And the TDS [20]?
A: 5

Q: What about the ILS at 25 mg/kg [21] of the same compound?
A: 28%

Q: And the TDS [22]?
A: 5

Q: With `CNC(=O)OCc1c(COC(=O)NC)c2n(c1C)CSC2` as the compound, how does the BWD [23] read?
A: -1.7

Q: What about the ILS at 50 mg/kg [24] of the same compound?
A: 32%

Q: What about the TDS [25] of the same compound?
A: 6

Q: What about the TDS [26] of the same compound?
A: 6

Q: And the BWD [27]?
A: -2.2

Q: And the TDS [28]?
A: 6

Q: What about the ILS at 25 mg/kg [29] of the same compound?
A: 26%

Q: What about the BWD [30] of the same compound?
A: -1.9

Q: What about the TDS [31] of the same compound?
A: 6

Q: And the KE (P388 [32])?
A: -0.03

Q: And the KE (P388 [33])?
A: 0

Q: And the BWD [34]?
A: -1

Q: What does the source list for `CC(C)NC(=O)OCc1c(COC(=O)NC(C)C)c(-c2ccc(Cl)c(Cl)c2)n2c1C[S+]([O-])C2` (stereo unspecified)?
A: TDS [35]: 6; BWD [36]: -2.9; ILS at 200 mg/kg [37]: -11%; TDS [38]: 6; TDS [39]: 6; BWD [40]: -3.1; TDS [41]: 3; BWD [42]: -1.9; BWD [43]: -0.9; BWD [44]: -3.4; TDS [45]: 6
